APP 5UTR inh: inhibitors of APP translation via 5'UTR reporter, primary screen, APP 5'UTR luciferase, SH-SY5Y cells; SH-SY5Y APP 5'UTR-luciferase reporter, luminescence; inhibition, % at 2 µM; hit rate 0.82% among 190,000; AID 1285, 2008;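 active means inhibition above a set limit, derived from the sample mean plus 3 SD, cut at about 45% in these data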
Lmaj promast: Leishmania major promastigote growth inhibition, primary screen. Leishmania major promastigotes, resazurin fluorescence viability. inhibition, % at 10 µM. hit rate 9% among 200,000. AID 1063, 2008; in the data active means inhibition above about 50%;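 further: promastigotes grown with compound for 44 hours at 28 °C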
b-catenin transl: modulators of beta-catenin nuclear translocation, primary screen, imaging, HeLa cells, immunofluorescence, high-content | nuclear translocation activity, % at 5 µM | hit rate 0.3% among 190,000 | AID 1665, 2009;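 active means nuclear translocation activity above 50% at 5 µM, with a well cell count of 50 or more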;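 further: per-cell ratio of nuclear to cytoplasmic median beta-catenin stain intensity; plate controls were DMSO negative control for no effect and GSK-3 inhibitor IX positive control for full effect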
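Test system: HeLa cells, endogenous beta-catenin; Compound: single 5 µM dose plus 0.02–20 µM confirmation series; Times: compound exposure 24 h at 37°C; Signal: fluorescence imaging of beta-catenin antibody stain plus DAPI; Read-out: % activation, nuclear-to-cytoplasmic median beta-catenin signal ratio per cell.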
BaF3 parental: parental Ba/F3 cell viability inhibition, counter-screen for JAK2V617F inhibitor project, murine pro-B, CellTiter-Glo luminescence; CellTiter-Glo ATP luminescence; inhibition, % at 5.6 µM; hit rate 1.1% among 220,000; AID 1486, 2009;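 active means inhibition above a per-campaign cutoff, the mean inhibition of all tested compounds plus 3 SD, cut at about 27% in these data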;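 further: 0% = DMSO wells and 100% = JAK Inhibitor I control wells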
Ba/F3 V617F tox: reduced viability of JAK2V617F-dependent Ba/F3 cells, primary screen, JAK2V617F inhibitor project, cell-based, Ba/F3 EpoR-JAK2V617F, luminescence. ATP luminescence. inhibition, % at 5.6 µM. hit rate 1.1% among 220,000;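 active means inhibition above the campaign mean plus 3 SD over all tested compounds, cut at about 24% in these data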;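 further: cytokine-independent growth of Ba/F3 cells driven by EpoR plus mutant JAK2; 0% = DMSO-treated cells and 100% = JAK inhibitor I control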
MT stabilize HCS: microtubule stabilizers in HeLa cells, primary screen, imaging, high-content imaging | HeLa tubulin immunostaining HCS, 24 h; share of cells brighter than vehicle mean+2SD | % tubulin-high responders, % at 10 µM | hit rate 0.83% among 200,000;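 active means plate Z-score above 3 for both tubulin-high and condensed-nucleus cell shares, with cell loss under 80%, at 10 µM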;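 further: anti alpha tubulin signal scored within the nucleus-defined area of each cell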
L major 1uM: Leishmania major promastigote growth inhibition, confirmation, 1 µM repeat of primary hits; shares compounds with Lmaj promast; L. major promastigote growth, resazurin fluorescence, 48 h; inhibition, % at 1 µM; hit rate 13% among 1,100;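 active means inhibition above about 50% in both repeat tests, limit read from the data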
Numbers without * were called inactive; x = no result given. Shown are actives, neighbours in structure and some others; about 9.6% of the full set was active somewhere.

SMILES	APP 5UTR inh	Lmaj promast	b-catenin transl	BaF3 parental	Ba/F3 V617F tox	MT stabilize HCS	L major 1uM
CC(C)(C)n1cnc(C(N)=O)c1N	-3	-5	-4	3	-3	3	x
Cc1ccc(S(=O)(=O)NCCC(=O)Nc2ccc(Cl)c(Cl)c2)cc1	-3	12	2	7	4	2	x
COc1ccc(CNC(=O)CSc2ccc(Br)cc2)cc1OC	-1	4	-2	-2	-6	2	x
CCOc1ccccc1N(C(=O)Nc1cccc(Cl)c1)C1=NC(C)CS1 (configuration not stated)	-3	81*	x	5	2	2	7
COC(=O)c1ccc(CSc2nnnn2Cc2ccccc2)cc1	-15	97*	1	7	0	3	-15
COC(=O)CSC1=C(C#N)C(c2sccc2C)CC(=O)N1 (configuration not stated)	-15	-12	-1	4	-2	1	x
C=CCn1c(SC/C=C/c2ccccc2)nnc1-c1sc(N)nc1C	12	9	-1	3	-1	3	x
CC(=O)c1ccc(N2CCN(C(=S)Nc3ccc(Oc4ccccc4)cc3)CC2)cc1	-4	7	-4	1	1	4	x
c1ccc2c(c1)OC(CCCN1CCCCC1)c1ccccc1S2 (configuration not stated)	-3	100*	-1	12	16	3	95*
CC(=O)/C(=N/Nc1cccc(C)c1)N1CCOCC1	23	64*	4	4	-3	2	-8
COc1ccc(NC(=O)c2sccc2SCc2cccc(C(F)(F)F)c2)cc1	-21	100*	0	2	0	3	-4
CC1CCN(C2=C(NS(=O)(=O)c3ccccc3)C(=O)c3ccccc3C2=O)CC1	x	x	-1	-2	1	x	x
COc1ccc(CN(C(=S)Nc2ccccc2)C2CC(=O)N(c3ccc(Cl)cc3)C2=O)cc1 (configuration not stated)	-15	99*	0	12	6	4	2
O=[N+]([O-])c1ccc(NNC(=S)Nc2ccc(F)cc2)cc1	15	101*	-2	1	-1	3	79*
O=C(NCc1ccccc1Cl)C1CCC(CNc2c(N3CCOCC3)c(=O)c2=O)CC1 (configuration not stated)	x	x	-1	1	-5	x	x
CCCCCCCSc1nsc(N)n1	-11	69*	-1	2	-1	2	-12
O=C(NCc1ccc(F)cc1)C(=O)NCC1OCCN1C(=O)c1ccc(Cl)cc1 (configuration not stated)	9	-3	-2	7	1	3	x
Cc1cc(C)nc(NS(=O)(=O)c2ccc(N3C(=O)C4CC=C(Cl)CC4C3=O)cc2)n1 (configuration not stated)	-1	-9	3	5	0	5	x
COC(=O)c1ccccc1OCCN1CCCCCC1	-5	5	2	3	-3	3	x
O=C(Cn1ccc([N+](=O)[O-])n1)Nc1nccs1	0	77*	1	8	3	2	-7
C=CC[N+](C)(C)CCCNC(=O)/C=N/O	-11	73*	-5	4	2	3	-8
Cc1ccc(COc2ccc(Br)cc2/C=N/O)cc1	-78	7	1	4	2	3	x
Cc1cc(OCC(=O)O)c2cccc(C)c2n1	3	-4	0	1	2	4	x
CN(c1ccccc1)S(=O)(=O)c1cc(C(=O)N2CCN(c3ccccn3)CC2)ccc1Cl	4	90*	-2	4	9	2	-1
c1ccc(SCCN2CCc3ccccc3C2)cc1	3	0	-4	4	0	3	x
CC(=O)NC1=NN(C(C)=O)C(C)(c2ccco2)S1 (configuration not stated)	3	-1	0	8	-1	2	x
O=[N+]([O-])c1cc(Cl)ccc1-c1nc(-c2ccccc2)no1	-122	89*	-2	6	4	4	-21

Screening data from PubChem BioAssay.
